PMC7781011 (Journal of Inflammation Research, 2020)
“Also recorded” adds a separate entry of the source. Where two headings read alike, the source gives them in different places.

Tests used:
rat COX-2 = biological target: T1, rat COX-2 (Rattus norvegicus, UniProt P35355); test: Cell-free fluorometric COX-2 assay; type: biochemical
T1 sequence (P35355 18-604): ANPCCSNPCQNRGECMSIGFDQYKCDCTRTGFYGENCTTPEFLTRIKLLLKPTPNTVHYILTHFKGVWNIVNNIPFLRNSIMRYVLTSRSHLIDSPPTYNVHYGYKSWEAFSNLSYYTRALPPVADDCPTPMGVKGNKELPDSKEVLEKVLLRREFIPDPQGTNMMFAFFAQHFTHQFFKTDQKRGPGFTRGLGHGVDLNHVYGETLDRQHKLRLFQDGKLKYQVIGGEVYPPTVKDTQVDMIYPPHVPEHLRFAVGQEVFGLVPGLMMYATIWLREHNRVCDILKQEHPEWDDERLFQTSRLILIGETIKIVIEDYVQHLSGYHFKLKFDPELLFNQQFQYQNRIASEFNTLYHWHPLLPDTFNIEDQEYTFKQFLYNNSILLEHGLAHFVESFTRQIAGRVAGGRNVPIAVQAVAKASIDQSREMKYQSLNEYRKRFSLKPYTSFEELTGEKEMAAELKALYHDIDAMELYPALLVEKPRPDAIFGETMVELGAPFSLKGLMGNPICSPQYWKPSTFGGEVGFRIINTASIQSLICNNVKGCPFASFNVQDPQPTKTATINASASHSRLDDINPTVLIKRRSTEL

human COX-1 = human COX-1 (Homo sapiens, UniProt P23219); test: Binding assay using isothermal titration calorimetry
Outline: (§1)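 Serial injections of test compound (up to 1 mM) into enzyme-containing cell at 1 mM protein, both dissolved in PBS and degassed before use. Titration continued until heat signal approached zero at saturation. Isotherm fitted to obtain dissociation constant KD.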

human 5-LOX = biological target: T2, human 5-LOX (Homo sapiens, UniProt P09917); test: as above
T2 sequence (P09917 1-674): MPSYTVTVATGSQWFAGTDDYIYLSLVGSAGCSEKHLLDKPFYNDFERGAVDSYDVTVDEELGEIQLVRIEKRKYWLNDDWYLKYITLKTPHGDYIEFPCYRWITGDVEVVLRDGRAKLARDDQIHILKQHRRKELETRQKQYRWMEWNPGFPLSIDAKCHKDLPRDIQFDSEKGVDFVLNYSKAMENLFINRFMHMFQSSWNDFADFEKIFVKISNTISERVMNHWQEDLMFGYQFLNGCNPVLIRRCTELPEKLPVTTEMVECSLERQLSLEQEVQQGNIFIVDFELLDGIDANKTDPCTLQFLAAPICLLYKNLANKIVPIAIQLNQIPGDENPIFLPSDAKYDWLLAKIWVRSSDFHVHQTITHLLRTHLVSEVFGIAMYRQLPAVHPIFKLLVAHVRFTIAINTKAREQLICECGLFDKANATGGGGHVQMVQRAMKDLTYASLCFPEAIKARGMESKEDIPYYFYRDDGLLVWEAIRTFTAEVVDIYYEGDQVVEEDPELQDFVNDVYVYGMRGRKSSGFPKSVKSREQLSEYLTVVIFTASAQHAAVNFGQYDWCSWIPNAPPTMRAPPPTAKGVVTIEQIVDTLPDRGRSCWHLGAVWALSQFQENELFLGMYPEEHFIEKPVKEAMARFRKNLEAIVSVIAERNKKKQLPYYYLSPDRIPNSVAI
Outline: as §1

mouse mPGES-1 = biological target: T3, mouse mPGES-1 (Mus musculus, UniProt Q9JM51); test: Cell-free mPGES-1 assay; type: biochemical
T3 sequence (Q9JM51 1-153): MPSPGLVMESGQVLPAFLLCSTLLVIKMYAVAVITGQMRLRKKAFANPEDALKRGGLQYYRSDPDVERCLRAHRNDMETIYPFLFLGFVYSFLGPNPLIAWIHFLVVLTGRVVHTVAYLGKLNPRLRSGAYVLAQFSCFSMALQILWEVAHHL
Outline: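 Enzyme in 15 mM Tris-HCl pH 7.4 with 1 mM GSH, preincubated 20 min with compound (0.1–100 µM); plate held 15 min at 20°C. PGH2 (final 2.8 µM) added, 45 s at room temperature, then stopped with SnCl2 in 1N HCl. PGE2 by ELISA, in triplicate, % inhibition versus untreated. Human enzyme from E. coli or commercial; mouse enzyme from vas deferens/seminal vesicles. IC50 by four-parameter nonlinear regression.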

[1] = tested on: carrageenan-induced hind paw edema of rats; test: Carrageenan-induced rat paw edema model; type: in vivo, rat (male Fischer F344); conditions: for TXB2 levels in paw exudates / LTB4 levels in paw exudates / PGE2 levels in paw exudates / PGI2 levels in paw exudates: 400 ppm; for edema inhibition (maximum): 400 ppm in diet (oral), 3 hours after carrageenan injection; for LTB4 levels in paw exudates / PGE2 levels in paw exudates / PGI2 levels in paw exudates: compared to control (vehicle)
Outline: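 Male F344 rats (350–400 g) fed AIN-76A diet, either control or with compound or reference inhibitor at 400 ppm; separate saline group. 0.1 mL 1% λ-carrageenan in saline injected subplantar into left hind paw, saline into right. Dorsiventral paw thickness by digital caliper before and 1–6 h after injection; % edema inhibition. Paw exudate PGE2, LTB4, TXB2 and PGI2 measured by ELISA. Stomach and organs examined for ulcers.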

human COX-2 = biological target: T4, human COX-2 (Homo sapiens, UniProt P35354); test: Circular dichroism, change in secondary structure; conditions: CD, Human COX-2, LFA-9 10 µM
T4 sequence (P35354 18-604): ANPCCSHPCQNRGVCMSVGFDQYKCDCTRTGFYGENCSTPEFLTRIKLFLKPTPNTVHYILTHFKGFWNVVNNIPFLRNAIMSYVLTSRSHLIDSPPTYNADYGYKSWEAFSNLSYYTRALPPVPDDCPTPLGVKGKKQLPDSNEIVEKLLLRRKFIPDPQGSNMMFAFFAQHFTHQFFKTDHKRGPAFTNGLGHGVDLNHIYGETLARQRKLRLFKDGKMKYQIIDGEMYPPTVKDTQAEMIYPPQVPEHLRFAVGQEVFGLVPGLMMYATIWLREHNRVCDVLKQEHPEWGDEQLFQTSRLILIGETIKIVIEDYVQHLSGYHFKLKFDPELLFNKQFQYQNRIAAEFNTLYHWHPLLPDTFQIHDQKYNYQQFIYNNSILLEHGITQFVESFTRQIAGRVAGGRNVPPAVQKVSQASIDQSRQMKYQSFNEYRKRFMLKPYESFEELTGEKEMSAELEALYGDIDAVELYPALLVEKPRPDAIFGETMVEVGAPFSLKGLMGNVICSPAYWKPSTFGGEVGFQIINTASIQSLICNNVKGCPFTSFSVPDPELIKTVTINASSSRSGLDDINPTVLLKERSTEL
Outline: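 Native and compound-treated (0.1–10 µM) enzymes in PBS pH 7.4 at final protein 200 µM. CD spectra corrected by subtracting buffer blanks. Percent change in secondary structure (α-helix, β-sheet) calculated with the CAPITO analysis server.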

Chain of human COX-1 (P23219 24-599): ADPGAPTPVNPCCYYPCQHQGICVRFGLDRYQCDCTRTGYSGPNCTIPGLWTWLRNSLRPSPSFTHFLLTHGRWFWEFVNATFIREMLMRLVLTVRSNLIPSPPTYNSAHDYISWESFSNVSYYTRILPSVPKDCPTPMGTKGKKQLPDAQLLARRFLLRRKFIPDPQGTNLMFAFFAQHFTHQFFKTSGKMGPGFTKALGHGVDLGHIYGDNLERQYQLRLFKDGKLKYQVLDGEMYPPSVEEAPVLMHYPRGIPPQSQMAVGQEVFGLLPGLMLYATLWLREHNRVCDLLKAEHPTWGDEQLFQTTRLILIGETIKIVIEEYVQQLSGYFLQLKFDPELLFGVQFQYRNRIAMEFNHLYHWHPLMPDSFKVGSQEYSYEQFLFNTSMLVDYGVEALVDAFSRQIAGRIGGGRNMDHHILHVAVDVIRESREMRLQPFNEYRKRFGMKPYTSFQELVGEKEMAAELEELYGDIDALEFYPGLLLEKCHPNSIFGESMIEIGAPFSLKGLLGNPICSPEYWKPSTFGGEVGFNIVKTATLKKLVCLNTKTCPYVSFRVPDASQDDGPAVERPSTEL

Compound | inhibition of COX-2 activity (rat COX-2; cell-free, rat, up to the tested range of 1 mM) | Kd (human COX-1) | Kd (human 5-LOX) | Kd (human 5-LOX; read-out: KD (KD2), ITC, Human 5-LOX, sequential binding sites, second site) | IC50 (mouse mPGES-1) | TXB2 levels in paw exudates [1] | gastrointestinal (and other) toxicity ([1]; 400 ppm in diet) | edema inhibition (maximum) [1] | LTB4 levels in paw exudates [1] | PGE2 levels in paw exudates [1] | PGI2 levels in paw exudates [1] | Change in Secondary Structure (human COX-2) | IC50 (rat COX-2)
CC1(C)Cc2c(-c3ccccc3)c(-c3ccc(Cl)cc3)c(CC(=O)NCC(=O)O)n2C1 [LFA-9, 2-[[2-[2-(4-chlorophenyl)-6,6-dimethyl-1-phenyl-5,7-dihydropyrrolizin-3-yl]acetyl]amino]acetic acid] | did not show inhibition | > 1000 µM | 18 µM | 210 µM | 0.52 µM | maintained homeostasis | did not show any gastrointestinal toxicity; also recorded: did not show any gastrointestinal and any other toxicities | 70.4% | reduced | reduced | spared | No change in secondary structure | –
CC1(C)Cc2c(-c3ccccc3)c(-c3ccc(Cl)cc3)c(CC(=O)O)n2C1 [Licofelone, reference compound] | – | – | – | – | > 15 µM | reduced | – | 61.7% | reduced | reduced | reduced | – | 3.26 µM
